PP5 primary – inhibitors of human protein phosphatase 5 (PP5). inhibition, % at 6.7 µM. AID 1987. purified PP5c, OMFP substrate fluorescence. 320,000 tested, 0.18% active;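 active = inhibition above the campaign's mean inhibition across all tested compounds plus 3 SD, cut at about 9.5% in these data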;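 note: 0% = DMSO only and 100% = 100 µM cantharidin control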
JMJD2C inh – blocks human GASC-1 demethylase activity. Q9H3R0. GST-JMJD2C(1-420) H3K9me3 demethylation, DELFIA europium. 330,000 tested, 0.069% active. AID 2099. inhibition, % at 2.35 µM;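 active = more than half of a compound's replicate wells show inhibition beyond 50%, single wells judged on their own value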;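 note: signal counts dimethyl H3K9 product captured on neutravidin plate; 0% = median of DMSO wells and 100% = 0.3 times that DMSO median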
Target sequence (Q9H3R0 1-420 limits assumed): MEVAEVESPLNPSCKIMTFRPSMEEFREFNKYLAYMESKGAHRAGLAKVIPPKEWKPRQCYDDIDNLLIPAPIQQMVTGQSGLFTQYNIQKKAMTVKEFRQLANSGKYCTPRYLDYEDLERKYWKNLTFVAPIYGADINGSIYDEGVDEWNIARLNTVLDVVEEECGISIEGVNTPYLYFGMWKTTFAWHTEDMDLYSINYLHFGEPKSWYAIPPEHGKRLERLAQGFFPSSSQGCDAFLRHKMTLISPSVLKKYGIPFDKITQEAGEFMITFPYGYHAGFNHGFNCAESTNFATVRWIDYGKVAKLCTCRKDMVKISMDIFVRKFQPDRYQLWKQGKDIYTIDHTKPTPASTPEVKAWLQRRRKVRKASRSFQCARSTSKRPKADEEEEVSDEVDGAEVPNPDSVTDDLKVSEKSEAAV
CTSL1 counter – blocks F. hepatica cathepsin L1 in PFM18AAP counter-screen. recombinant F. hepatica cathepsin L1, Z-Leu-Arg-MCA fluorescence. inhibition, % at 5.96 µM. 300,000 tested, 0.49% active;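 active = inhibition above the mean of all tested compounds plus 3 SD, set per screening campaign, cut at about 17% in these data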;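 note: 0% = plate median of test compound wells and 100% = 1 µM Z-Phe-Ala-diazomethylketone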
T cruzi inh – T. cruzi replication inhibition; T. cruzi beta-gal in NIH3T3, luminescence, 90 h; inhibition, % (concentration not given with the values); 300,000 tested, 1.4% active;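 active = mean inhibition across valid replicates above about 55%, limit read from the data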;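 note: signal also drops with host cell toxicity which is not excluded here; 0% = plate median of DMSO wells and 100% = zero luminescence signal; higher percent means less beta-gal luminescence so fewer parasites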
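compound dosing = single 50 nL compound addition per well in DMSO | material = NIH/3T3 host cells with β-galactosidase reporter T. cruzi | input = 5,000 host fibroblasts per well | timing = ≥90 h infection period, 3 h prior cell attachment | read-out basis = percent inhibition of parasite-derived β-gal signal | detection = GalScreen β-gal luminescence, detergent lysis, 60 min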
H9c2 protect – myocardial damage modulation in H9c2 cells; H9c2 cardiomyocytes, H2O2 injury protection, ATPLite, 2 h; protection from H2O2 cell death, % at 20 µM; 360,000 tested, 0.63% active;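 active = compounds giving at least 50% protection of heart cells from peroxide-induced death in the single-dose screen, raw or plate-pattern-corrected value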;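 note: 0% = DMSO wells with peroxide and 100% = DMSO wells without peroxide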
pCIP destab – compounds decreasing mouse p/CIP protein stability; 290,000 tested, 0.01% active; Q05BA5; F442A p/CIP-EGFP cells, EGFP fluorescence, 16 h; AID 1984; decrease of EGFP signal, % at 10 µM;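 active = EGFP signal decrease of at least 30% at 10 µM or well 3 SD below plate mean, unless failing retest; inactive = the rest, including hits failing retest or dose response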
PP5 conf – PP5 (human) inhibition, confirmation; 460 tested, 22% active; Purified PP5, fluorogenic phosphatase substrate, fluorescence; shares compounds with PP5 primary; inhibition, % at 6.7 µM; in the data active = inhibition above about 9.5%
PP1 counter 3x – PP1 phosphatase inhibition, counter-screen for PP5 inhibitors; shares compounds with PP5 primary; PP1 enzyme, fluorescent phosphatase substrate; inhibition, % at 6.7 µM; 460 tested, 4% active; AID 2355; in the data active = inhibition above about 16%
Starred values were filed as active, the others as inactive; / = no result given; ! = not confirmed by another sample. In the library only some 2.4% were active in any assay of this set; here they are far more common.

SMILES	PP5 primary	JMJD2C inh	CTSL1 counter	T cruzi inh	H9c2 protect	pCIP destab	PP5 conf	PP1 counter 3x
COc1ccc(-c2cc(CNc3nc4cc(-c5ccccc5C)sc4c(=O)n3C)on2)cc1	/	/	/	/	4.4	/	/	/
CN(Cc1cccc(Cl)c1)C(=O)C1CCN(C(=O)Nc2ccccc2)CC1	0.5	-10.7	1.2	3.1	1.3	/	/	/
CN(CC(O)CN1CCOCC1)S(=O)(=O)O (stereo not drawn)	14.2*!	0.9	-1.7	-13.7	-1.6	0.2	-6.8	-4.9
CCc1nc2ccc(C(=O)NCCC(C)C)cn2c1N(C)Cc1nccs1	/	/	/	/	6.4	/	/	/
Cc1[nH]c2ccccc2c1C(C#N)(C#N)C1C(=O)c2ccccc2C1=O	21.0*	20.7	3.2	25.8	-15.1	8.0	7.8	0.5
O=C(CN1CCOCC1)N1CCOCC1	/	/	/	/	1.4	/	/	/
CC(C)(C)C(=O)NC1CCN(CC(=O)Nc2ccc3c(c2)OCO3)CC1	1.3	13.3	-0.2	-1.1	-3.6	-1.8	/	/
O=C(Nc1ccc(OCC(F)(F)C(F)F)c(C(F)(F)F)c1)c1ccccc1O	11.3*	-6.9	5.4	6.5	-20.7	5.0	6.3	5.1

High-throughput results as filed in PubChem.
